Test results published in article PMC2669314 (Journal of medicinal chemistry, 2009).
Read-outs that look alike come from different tables or passages of the source. Where a SMILES comes first, the peptide text is derived from it. [ ]: non-standard residue; d: D form. The star is where a group is joined. FITC = O=C1OC2(c3ccc(O)cc3Oc3cc(O)ccc32)c2ccc(NC(=S)*)cc21; pY = N[C@@H](Cc1ccc(OP(=O)(O)O)cc1)C(=O)O; Ahx = NCCCCCC(=O)O

Experiments:
Shc SH2 domain [1] = biological target: T1, Shc SH2 domain (Homo sapiens, UniProt P29353); assay: Steady state; assay type: binding; conditions: for Kd ± s.d.: Table 1, FITC-labelled peptides, n.b. = no binding
T1 sequence (P29353 488-579 limits assumed): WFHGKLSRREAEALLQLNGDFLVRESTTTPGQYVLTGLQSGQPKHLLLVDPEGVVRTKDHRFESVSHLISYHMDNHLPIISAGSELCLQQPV
Outline: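 Direct titration: 5 nM N-terminal fluorescein-labelled peptide in 1× BS with 10% (v/v) DMSO, with Shc protein serially diluted in from a 100 μM starting concentration. Excitation at 485 nm and parallel/perpendicular emission at 535 nm. Kd comes from fitting anisotropy against protein concentration to a single-site quadratic binding model, corrected for the bound/free fluorescence intensity ratio.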

Shc SH2 domain [2] = biological target: T1, Shc SH2 domain; assay: Fluorescence anisotropy competition assay using peptide 8 as reference peptide; assay type: binding
Shc SH2 domain protein [3] = biological target: T2, Shc SH2 domain protein (UniProt P29353); assay: fluorescence polarisation
T2 sequence: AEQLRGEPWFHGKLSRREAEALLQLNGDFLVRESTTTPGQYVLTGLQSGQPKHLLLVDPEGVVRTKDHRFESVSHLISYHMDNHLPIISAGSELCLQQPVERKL

[4] = biological target: FITC-NH-(CH2)5-CO-pY-Q-G-L-S-amide; assay: fluorescence polarisation
[5] = biological target: FITC-NH-(CH2)4-CO-pY-Q-G-L-S-amide; assay: fluorescence polarisation
[6] = biological target: FITC-NH-(CH2)4-CO-L-pY-Q-G-L-S-amide; assay: fluorescence polarisation
[7] = biological target: FITC-NH-(CH2)3-CO-L-pY-Q-G-L-S-amide; assay: fluorescence polarisation
FITC-pY-Q-G-L-S-amide = assay: fluorescence polarisation
[8] = biological target: FITC-NH-(CH2)2-CO-pY-Q-G-L-S-amide; assay: fluorescence polarisation
[9] = biological target: FITC-NH-(CH2)3-CO-pY-Q-G-L-S-amide; assay: fluorescence polarisation
[10] = biological target: FITC-NH-(CH2)2-CO-L-pY-Q-G-L-S-amide; assay: fluorescence polarisation
Shc SH2 domain protein [11] = biological target: T2, Shc SH2 domain protein; assay: fluorescence polarisation; remark: listed apart in the source

With `CC(C)C[C@H](NC(=O)CNC(=O)[C@H](CCC(N)=O)NC(=O)[C@H](Cc1ccc(OP(=O)(O)O)cc1)NC(=O)[C@H](CC(C)C)NC(=S)Nc1ccc2c(c1)C(=O)OC21c2ccc(O)cc2Oc2cc(O)ccc21)C(=O)N[C@@H](CO)C(N)=O` [compound 3, FITC-L-pY-Q-G-L-S-amide] (HELM PEPTIDE1{[O=C1OC2(c3ccc(O)cc3Oc3cc(O)ccc32)c2ccc(NC(=S)[*:2])cc21].L.[O=C([C@H](Cc1ccc(OP(=O)(O)O)cc1)N[*:1])[*:2]].Q.G.L.S.[am]}$$$$V2.0) the Kd (Shc SH2 domain [1]; FITC-containing peptides) was “complete loss of binding affinity” and the “Kd ± s.d.” value (Shc SH2 domain [1]) was “n.b. ^b”.

For `CC(=O)N[C@@H](Cc1ccc(OP(=O)(O)O)cc1)C(=O)N[C@@H](CCC(N)=O)C(=O)NCC(N)=O` [Ac-pY-Q-G-amide] (HELM PEPTIDE1{[ac].[O=C([C@H](Cc1ccc(OP(=O)(O)O)cc1)N[*:1])[*:2]].Q.G.[am]}$$$$V2.0), the IC50 (Shc SH2 domain [2]) was over 500 µM.

“Ac-pY-Q-G-L-S-NHR, R = homoallyl, no N-allyl substitution (peptide 35)” gave an IC50 (Shc SH2 domain protein [3]) of 165 µM.

For “FITC-NH-(CH2)-CO-pY-Q-G-L-S-amide (YQGLS; not fully specified; FITC-NH-(CH2)-CO- on the N-terminus; phosphotyrosine at 1; C-terminal amide) [compound 5]”, the “Kd ± s.d.” value (Shc SH2 domain [1]) was “n.b”.

For `CC(=O)NCCCCC(=O)N[C@@H](Cc1ccc(OP(=O)(O)O)cc1)C(=O)N[C@@H](CCC(N)=O)C(=O)NCC(=O)N[C@@H](CC(C)C)C(=O)N[C@@H](CO)C(N)=O` [compound 15, Ac-NH-(CH2)4-CO-pY-Q-G-L-S-amide] (HELM PEPTIDE1{[ac].[O=C(CCCCN[*:1])[*:2]].[O=C([C@H](Cc1ccc(OP(=O)(O)O)cc1)N[*:1])[*:2]].Q.G.L.S.[am]}$$$$V2.0), the IC50 (Shc SH2 domain [2]) was 158 ± 10 µM.

Work on “Shc SH2 domain protein (from UniProt P29353 480-583) (domain or fragment)” yielded a Kd [4] of 4.7 µM, a Kd [5] of 350 nM and a Kd [6] of 8.9 µM. For the same molecule, the Kd [7] was 8.6 µM, the Kd (FITC-pY-Q-G-L-S-amide) was 12.4 µM and the Kd [8] was 1090 nM. For the same molecule, the Kd [9] was 7.2 µM and the Kd [10] was 7.6 µM.

For `CC(C)C[C@H](NC(=O)CNC(=O)[C@H](CCC(N)=O)NC(=O)[C@H](Cc1ccc(OP(=O)(O)O)cc1)NC(=O)[C@H](CC(C)C)NC(=O)CCCCCNC(=S)Nc1ccc2c(c1)C(=O)OC21c2ccc(O)cc2Oc2cc(O)ccc21)C(=O)N[C@@H](CO)C(N)=O` [compound 14, FITC-NH-(CH2)5-CO-L-pY-Q-G-L-S-amide] ({FITC-Ahx}-L[pY]QGLS-NH2), the “Kd ± s.d.” value (Shc SH2 domain [1]) was “n.b”.

“Ac-pY-Q-G-L-S-NHR, R = allyl, no N-allyl substitution (peptide 31)” gave an IC50 (Shc SH2 domain protein [3]) of 189 µM.

Ac-pY-Q-G-L-S-amide (peptide) gave an IC50 (Shc SH2 domain protein [3]) of 112 µM.

“FITC-NH-(CH2) -CO-L-pY-Q-G-L-S-amide (LYQGLS; not fully specified; FITC-NH-(CH2)-CO- on the N-terminus; phosphotyrosine at 2; C-terminal amide) [compound 10]” was tested, and the “Kd ± s.d.” value (Shc SH2 domain [1]) was “n.b”.

`CC(=O)N[C@@H](Cc1ccc(OP(=O)(O)O)cc1)C(=O)N[C@@H](CCC(N)=O)C(=O)NCC(=O)N[C@@H](CC(C)C)C(=O)N[C@@H](CO)C(N)=O` [Ac-pY-Q-G-L-S-amide] (HELM PEPTIDE1{[ac].[O=C([C@H](Cc1ccc(OP(=O)(O)O)cc1)N[*:1])[*:2]].Q.G.L.S.[am]}$$$$V2.0) was tested, and the IC50 (Shc SH2 domain [2]) was 112.5 ± 0.7 µM and the “Shc SH2 domain binding affinity relative to parent Gly-containing peptide 45” value (Shc SH2 domain [2]; relative to 45 (IC50 = 248 μM)) was “approximate doubling of binding affinity”.

Ac-[pY]QGL-{NH‑allyl} [Ac-pY-Q-G-L-NHR, R = allyl, no N-allyl substitution (peptide 38)] gave an IC50 (Shc SH2 domain protein [11]) of 91 µM.

B1: Ac-pY-Q-G-L-amide (peptide)
peptide: YQGL
HELM: PEPTIDE1{[ac].[O=C([C@H](Cc1ccc(OP(=O)(O)O)cc1)N[*:1])[*:2]].Q.G.L.[am]}$$$$V2.0
SMILES: CC(=O)N[C@@H](Cc1ccc(OP(=O)(O)O)cc1)C(=O)N[C@@H](CCC(N)=O)C(=O)NCC(=O)N[C@@H](CC(C)C)C(N)=O
For B1, the IC50 (Shc SH2 domain protein [11]) was 248 µM.
